Compound activity deposited in PubChem by several laboratories.
ABHD5 PLIN5 PPI: ABHD5-PLIN5 interaction inhibitors, primary screen, cell lysate, split luciferase complementation, luminescence; 0.78% of 360,000 active; inhibition, % at 4 µM; Perilipin-5 (Homo sapiens) + 1-acylglycerol-3-phosphate O-acyltransferase ABHD5 (Homo …; Split G. princeps luciferase complementation, 4 h;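 active means inhibition above the mean inhibition across every tested compound plus 3 SD, cut at about 22% in these data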;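 further: 0% = DMSO only wells and the 100% control is not disclosed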
A3A deaminase: APOBEC3A ssDNA deaminase inhibitors, primary screen, selectivity assay for APOBEC3G inhibitor project, biochemical, FAM/TAMRA oligo cleavage fluorescence; DNA dC->dU-editing enzyme APOBEC-3A (Homo sapiens), P31941; recombinant A3A, FAM/TAMRA ssDNA deamination fluorescence; inhibition, % at 20 µM; 0.41% of 330,000 active;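 active means at least 40% inhibition at 20 µM here, with at most 30% in a related deaminase screen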;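 further: plate controls were A3A with DMSO for no effect and wells lacking A3A enzyme for full effect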
FN deposit inh: inhibitors of fibronectin matrix deposition, primary screen, AH1F cells, Alexa488-fibronectin fluorescence, plate reader | AH1F fibroblasts, overnight | inhibition, % at 12.6 µM | 0.086% of 350,000 active | AID 743247, 2014;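 active means mean inhibition across replicates of 30% or more, regardless of how many single replicates reach that level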;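 further: positive control wells lacked labelled fibronectin entirely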
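Material: AH1F fibroblast monolayer depositing Alexa488-labelled fibronectin into matrix / Amount: 10000 AH1F cells per well / Signal: fluorescence 485/525 nm / Medium: DMEM, 2% serum / Compound: single dose, pinned / Incubation: 1 h cell adhesion before compound, then overnight fibronectin incubation / Reagent: Alexa488-FN, 24 nM final / Read-out: inhibition of fibronectin deposition signal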
A3G deaminase: APOBEC3G DNA deaminase inhibitors, primary screen, biochemical, fluorescence, single-stranded DNA substrate, uHTS. DNA dC->dU-editing enzyme APOBEC-3G (Homo sapiens), Q9HC16. 0.28% of 330,000 active. recombinant A3G, ssDNA deamination FAM/TAMRA fluorescence. inhibition, % at 20 µM;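 active means inhibition of at least 40% at 20 µM, with no more than 30% in the related APOBEC3A deaminase screen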;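 further: plate controls were DMSO wells with A3G for no effect and wells lacking A3G enzyme for full effect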
ABHD5 PLIN5 conf: ABHD5-PLIN5 interaction inhibitors, confirmation, biochemical, luminescence | 67% of 2,200 active | shares compounds with ABHD5 PLIN5 PPI | inhibition, % at 4 µM; in the data active means inhibition above about 23%;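 further: 0% = DMSO vehicle wells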
HNF4 counter: HNF4 dimerization inhibitors, counter-screen for ABHD5-PLIN5 interaction inhibitor project, biochemical, split-luciferase complementation, luminescence; shares compounds with ABHD5 PLIN5 PPI; inhibition, % at 4 µM; 77% of 2,200 active; AID 651674, 2012;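 active means mean inhibition across replicate wells exceeding the computed hit threshold, cut at about 13% in these data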;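 further: light from luciferase halves that rejoin when HNF4 fusion proteins dimerize; 0% = DMSO only wells and the 100% control is not given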
Target sequence (P41235 whole entry, looked up, the tested form may be a part): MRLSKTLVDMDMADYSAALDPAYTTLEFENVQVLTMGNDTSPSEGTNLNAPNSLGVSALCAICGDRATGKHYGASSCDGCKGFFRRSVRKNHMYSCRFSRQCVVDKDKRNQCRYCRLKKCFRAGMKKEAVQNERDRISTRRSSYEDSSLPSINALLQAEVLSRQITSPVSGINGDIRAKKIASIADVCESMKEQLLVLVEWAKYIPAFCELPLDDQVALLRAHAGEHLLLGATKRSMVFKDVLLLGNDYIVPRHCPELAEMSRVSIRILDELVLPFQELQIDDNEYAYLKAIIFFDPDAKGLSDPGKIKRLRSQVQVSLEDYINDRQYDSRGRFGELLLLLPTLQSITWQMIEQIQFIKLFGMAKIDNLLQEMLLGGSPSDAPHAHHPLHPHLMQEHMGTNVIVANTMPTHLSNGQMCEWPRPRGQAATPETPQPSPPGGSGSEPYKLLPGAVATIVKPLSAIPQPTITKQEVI
* hit, by the source's call; x = no result given. Rows were chosen to be rich in hits. Some 1.2% of all compounds tested hit in one or more screens of this group.

SMILES	ABHD5 PLIN5 PPI	A3A deaminase	FN deposit inh	A3G deaminase	ABHD5 PLIN5 conf	HNF4 counter
CCN(CC)C(=O)CC(c1ccc(N(C)C)cc1)c1c(OC)cc(OC)c2c(-c3ccccc3)cc(=O)oc12 (configuration not stated)	8	-3	0	-7	x	x
COC(=O)c1cc(C)nc2c1C(=O)C(=O)C=C2N1CCOCC1	39*	3	-2	-6	73*	53*
CC1CCN(CC(=O)Nc2ccc(S(=O)(=O)N3CCC(C)CC3)cc2)CC1	-1	-4	-8	-15	x	x
CN1C(=O)c2cc(NC(=O)c3cnccn3)ccc2OC[C@H]2O[C@@H](CC(=O)NCC3CC3)CC[C@H]21	x	x	2	x	x	x
Cc1ccc(-c2nnc(-c3ccc4c(c3)OCO4)o2)cc1	-2	-1	-1	-1	x	x
O=C(/C=C/c1cccc2ccccc12)c1ccncc1	65*	x	2	x	96*	96*
C[C@H](CO)N1C[C@H](C)[C@@H](CN(C)Cc2ccncc2)Oc2ncc(C#Cc3ccncc3)cc2C1=O	x	x	-7	x	x	x
CC(C)C1N=C(c2ccc3c(c2)OCO3)CC(c2ccccc2O)N1 (configuration not stated)	56*	0	x	4	58*	82*
Cc1nn(-c2ccccc2)c2nc(-c3ccncc3)cc(C(=O)NCc3ccco3)c12	24*	19	0	27	21	26*
O=C(O)/C=C/C(=O)c1ccc2c(c1)CCc1ccccc1-2	95*	3	13	7	104*	110*
COc1cccc(C(=O)Nc2ccc3c(c2)OC[C@@H](C)N(C(C)=O)C[C@H](C)[C@H](OC)CN(C)C3=O)c1	x	x	6	x	x	x
CN(C)CCCN(C(=O)/C=C/c1cccs1)c1nc2ccc(F)cc2s1	39*	-3	-3	-8	20	24*
CCC1CSC(Nc2ccc(C(=O)/C=C/c3ccc(Br)cc3)cc2)=N1 (configuration not stated)	24*	3	4	2	52*	39*
O=C(NCC[C@@H]1CC[C@H](NC(=O)c2ccccc2F)[C@H](CO)O1)c1cnccn1	x	x	-6	x	x	x
CCN1/C(=c2/s/c(=C3/C(=O)N(c4ccccc4)N=C3C)n(CC)c2=O)C=Cc2ccccc21	-3	-4	-2	-1	x	x
Cc1ccc(S(=O)(=O)N2C[C@@]3(O)Cn4c(=O)ccc(=O)n4C[C@@]3(OC(=O)NCC3CCCCC3)C2)cc1	37*	x	0	x	58*	2
COc1ccccc1/C=C/C(=O)c1ccc(NC(C)=O)cc1	11	0	10	-2	x	x
Cc1ccc(NC(=O)CC2S/C(=N/N=C/c3c[nH]c4ccccc34)NC2=O)cc1 (configuration not stated)	26*	-4	3	-7	16	14*
COc1ccc(C(NC(=O)/C=C/c2ccco2)c2ccc(OC)c(OC)c2)cc1OC	24*	2	-1	3	59*	54*
CCCCCCCCOC(=O)c1cc([N+](=O)[O-])c(Sc2ncnc3nc[nH]c23)c([N+](=O)[O-])c1	28*	x	-17	x	99*	90*
C[C@H](CO)N1C[C@H](C)[C@@H](CN(C)C(=O)NC2CCCCC2)OCCCC[C@H](C)Oc2ccc(NS(C)(=O)=O)cc2C1=O	x	x	-11	x	x	x
CCCCCCCCN1[C@@H](CC(=O)O)c2cc(C(F)(F)F)ccc2S1(=O)=O	30*	2	-19	-4	33*	16*
CC1(C)CC(=O)C(C(C2=C(O)CC(C)(C)CC2=O)c2cccs2)C(=O)C1 (configuration not stated)	41*	4	x	0	64*	69*
